Experimental data as given in ChEMBL document CHEMBL1121685, “Development of new mitomycin C and porfiromycin analogues” (J Med Chem, 1981).

Tests used:
[1] = system: Mus musculus; test: Activity of compound dose of 8 mg/kg/day against Murine B-16 Melanocarcinoma in mice; type: functional
[2] = system: Mus musculus; test: Activity of compound dose of 2 mg/kg/day against Murine B-16 Melanocarcinoma in mice; type: functional
[3] = species: Mus musculus; test: Degree of leukopenia produced by compound is assessed form Percent change in white cells on days 5; type: functional
Outline: (§1)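 BDG₁ male mice received a single ip dose on day 0. The dose series topped out at the LD₅₀ level, or at twice the optimal dose for some agents. Total white blood cell count was taken on days 3, 5 and 7 and expressed as % change from untreated controls. Significance was set at p ≤ 0.05 or p ≤ 0.01.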

[4] = system: Mus musculus; test: Antitumor activity against P-388 murine leukemia cells in CDF1 female mice after intraperitoneal administration at the specified optimal dose of 25.6 mg/kg; type: functional
[5] = system: Mus musculus; test: Activity of compound dose of 16 mg/kg/day against Murine B-16 Melanocarcinoma in mice; type: functional
[6] = system: Mus musculus; test: Effect of compound on total white blood cell count in BDG1 male mice, after intraperitoneal administration at a dose of 25.6 mg/kg on day 7; type: functional
Outline: (§2)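 Single ip dose given on day 0 to BDG1 male mice over a descending dose series. Total white blood cell count is expressed as % change from untreated control on days 3, 5 and 7. Significance is flagged at p ≤ 0.05 and p ≤ 0.01.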

[7] = system: Mus musculus; test: Minimum effective dose that show activity against P-388 murine leukemia cells in CDF1 female mice, after intraperitoneal administration (optimal dose is 25.6 mg/kg); type: functional; conditions: P388, ip, read-out: MED
Outline: (§3)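 10⁶ P-388 ascites cells implanted ip in CDF₁ female mice. Six mice per dose, 10 saline-injected controls, and a concurrent mitomycin C reference group. %T/C = median survival time of treated/control × 100. MED is the lowest dose giving %T/C > 125. Therapeutic ratio = optimal dose/MED.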

[8] = species: Mus musculus; test: Half-wave potential produced by the compound at their optimal dose; type: functional; parameters: unit not given here
[9] = system: Mus musculus; test: Number of cured survivors, 45 days after administration of compound at a dose of 16 mg/kg/day in mice; type: functional
[10] = system: Mus musculus; test: Number of tumored survivors, 45 days after administration of compound at a dose of 16 mg/kg/day in mice; type: functional
[11] = system: Mus musculus; test: Effect of compound on total white blood cell count in BDG1 male mice, after intraperitoneal administration at a dose of 51.2 mg/kg on day 3 (highest dose was twice the optimal dose); type: functional
Outline: (§4)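 Single ip dose given on day 0 to BDG₁ male mice. Total white blood cell count measured on days 3, 5 and 7, expressed as % change from control. Highest dose was at the LD₅₀, or at twice the optimal dose where so footnoted. Significance reported at p ≤ 0.05 and p ≤ 0.01. D marks death of one or more mice.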

[12] = system: Mus musculus; test: Activity of compound dose of 1 mg/kg/day against Murine B-16 Melanocarcinoma in mice; type: functional
[13] = system: Mus musculus; test: Effect of compound on total white blood cell count in BDG1 male mice, after intraperitoneal administration at a dose of 25.6 mg/kg on day 5; type: functional; outline: as §2
[14] = system: Mus musculus; test: Activity of compound dose of 4 mg/kg/day against Murine B-16 Melanocarcinoma in mice; type: functional
[15] = Therapeutic ratio is expressed as ratio of optimal dose and minimum effective dose; type: ADME; conditions: mouse; read-out: TR; outline: as §3
[16] = system: Mus musculus; test: Number of cured survivors, 45 days after administration of compound at a dose of 4 mg/kg/day in mice; type: functional
[17] = system: Mus musculus; test: Activity of compound dose of 0.5 mg/kg/day against Murine B-16 Melanocarcinoma in mice; type: functional
[18] = system: Mus musculus; test: Effect of compound on total white blood cell count in BDG1 male mice, after intraperitoneal administration at a dose of 51.2 mg/kg on day 5 (highest dose was twice the optimal dose); type: functional; outline: as §4
[19] = system: Mus musculus; test: Effect of compound on total white blood cell count in BDG1 male mice, after intraperitoneal administration at a dose of 25.6 mg/kg on day 3; type: functional; outline: as §2
[20] = system: Mus musculus; test: Effect of compound on total white blood cell count in BDG1 male mice, after intraperitoneal administration at a dose of 17 mg/kg on day 3; type: functional; outline: as §2
[21] = system: Mus musculus; test: Effect of compound on total white blood cell count in BDG1 male mice, after intraperitoneal administration at a dose of 9.56 mg/kg on day 5; type: functional; outline: as §4
[22] = system: Mus musculus; test: Effect of compound on total white blood cell count in BDG1 male mice, after intraperitoneal administration at a dose of 17 mg/kg on day 7; type: functional; outline: as §2
[23] = system: Mus musculus; test: Antitumor activity against P-388 murine leukemia cells in CDF1 female mice after intraperitoneal administration at the specified optimal dose of 12.8 mg/kg; type: functional
[24] = system: Mus musculus; test: Effect of compound on total white blood cell count in BDG1 male mice, after intraperitoneal administration at a dose of 12.57 mg/kg on day 3; type: functional; outline: as §1
[25] = system: Mus musculus; test: Effect of compound on total white blood cell count in BDG1 male mice, after intraperitoneal administration at a dose of 9.56 mg/kg on day 3; type: functional; outline: as §4
[26] = system: Mus musculus; test: Effect of compound on total white blood cell count in BDG1 male mice, after intraperitoneal administration at a dose of 17 mg/kg on day 5; type: functional; outline: as §2
[27] = system: Mus musculus; test: Effect of compound on total white blood cell count in BDG1 male mice, after intraperitoneal administration at a dose of 12.57 mg/kg on day 5; type: functional; outline: as §1
[28] = system: Mus musculus; test: Effect of compound on total white blood cell count in BDG1 male mice, after intraperitoneal administration at a dose of 9.56 mg/kg on day 7; type: functional; outline: as §4
[29] = system: Mus musculus; test: Minimum effective dose that show activity against P-388 murine leukemia cells in CDF1 female mice, after intraperitoneal administration (optimal dose is 12.8 mg/kg); type: functional; conditions: P388, ip, read-out: MED; outline: as §3
[30] = system: Mus musculus; test: Effect of compound on total white blood cell count in BDG1 male mice, after intraperitoneal administration at a dose of 12.57 mg/kg on day 7; type: functional; outline: as §1
[31] = system: Mus musculus; test: Effect of compound on total white blood cell count in BDG1 male mice, after intraperitoneal administration at a dose of 0.96 mg/kg on day 3; type: functional; outline: as §1
[32] = system: Mus musculus; test: Effect of compound on total white blood cell count in BDG1 male mice, after intraperitoneal administration at a dose of 1.7 mg/kg on day 5; type: functional; outline: as §1
[33] = system: Mus musculus; test: Effect of compound on total white blood cell count in BDG1 male mice, after intraperitoneal administration at a dose of 0.96 mg/kg on day 5; type: functional; outline: as §1
[34] = system: Mus musculus; test: Effect of compound on total white blood cell count in BDG1 male mice, after intraperitoneal administration at a dose of 1.7 mg/kg on day 7; type: functional; outline: as §1
[35] = system: Mus musculus; test: Effect of compound on total white blood cell count in BDG1 male mice, after intraperitoneal administration at a dose of 1.3 mg/kg on day 3; type: functional; outline: as §1
[36] = system: Mus musculus; test: Effect of compound on total white blood cell count in BDG1 male mice, after intraperitoneal administration at a dose of 1.7 mg/kg on day 3; type: functional; outline: as §1
[37] = system: Mus musculus; test: Minimum effective dose that show activity against P-388 murine leukemia cells in CDF1 female mice, after intraperitoneal administration (optimal dose is 3.2 mg/kg); type: functional; conditions: P388, ip, read-out: MED; outline: as §3
[38] = system: Mus musculus; test: Effect of compound on total white blood cell count in BDG1 male mice, after intraperitoneal administration at a dose of 1.3 mg/kg on day 5; type: functional; outline: as §1
[39] = system: Mus musculus; test: Effect of compound on total white blood cell count in BDG1 male mice, after intraperitoneal administration at a dose of 0.96 mg/kg on day 7; type: functional; outline: as §1
[40] = system: Mus musculus; test: Antitumor activity against P-388 murine leukemia cells in CDF1 female mice after intraperitoneal administration at the specified optimal dose of 3.2 mg/kg; type: functional
[41] = system: Mus musculus; test: Effect of compound on total white blood cell count in BDG1 male mice, after intraperitoneal administration at a dose of 1.3 mg/kg on day 7; type: functional; outline: as §1

C=C(C)CNC1=C(C)C(=O)C2=C(C1=O)[C@H](COC(N)=O)C1(OC)[C@@H]3N[C@@H]3CN21 (stereo partly specified)
T/C [1]: 186%
T/C [2]: 146%
Change [3]: -59%
T/C [4]: 245%
T/C [5]: 226%
Change [6]: -34%
minimal effective dose [7]: 1.6 mg/kg
E1/2 [8]: -0.41
Survivors [9]: 3
Survivors [10]: 1
Change [11]: -60%
T/C [12]: 131%
Change [13]: -68%
T/C [14]: 160%
selectivity ratio [15]: 16
Survivors [16]: 1
T/C [17]: 122%
Change [18]: -25%
Change [19]: -60%

C#CCNC1=C(C)C(=O)C2=C(C1=O)[C@H](COC(N)=O)C1(OC)[C@@H]3N[C@@H]3CN21 (stereo partly specified)
Change [20]: -80%
Change [21]: -56%
Change [22]: -73%
T/C [23]: 358%
E1/2 [8]: -0.41
Change [24]: -68%
Change [25]: -59%
Change [26]: -75%
selectivity ratio [15]: 64
Change [27]: -69%
Change [28]: -28%
minimal effective dose [29]: 0.2 mg/kg
Change [30]: -52%

COC1=C(C)C(=O)C2=C(C1=O)[C@@H](COC(N)=O)[C@@]1(OC)[C@H]3N[C@H]3CN21 [MITOMYCIN A]
Change [3]: -2%
Change [31]: -11%
Change [32]: -24%
Change [33]: -25%
Change [34]: 5%
E1/2 [8]: -0.21
Change [35]: -12%
Change [36]: -28%
minimal effective dose [37]: 0.05 mg/kg
Change [38]: -15%
Change [39]: 4%
selectivity ratio [15]: 64
T/C [40]: 180%
Change [41]: -9%
